Experimental data: ChEMBL document CHEMBL5724801, “EUbOPEN Chemogenomics Library - Multiplex” (2024)
Where “and” joins values, the source holds several entries; their conditions need not be identical. Equal values may be shown once.

System: U2OS
Test: Multiplex assay against U2OS
Format: toxicity, cell-based
Conditions: human
Method in brief: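 Cells were classed with CellPathfinder machine-learning gating, first as Hoechst high-intensity objects or normal cells, then (normal cells) as healthy, pyknosed or fragmented nuclei, and finally (pyknosed cells) as mitotic or apoptotic. Staining of live cells at seeding used Hoechst33342, BioTracker Green Microtubule Cytoskeleton Dye, MitoTracker Red and Annexin V Alexa Fluor 680, with imaging on a CQ1 microscope at 37°C and 5% CO2 after compound addition. Tubulin, mitochondrial-mass and membrane-permeability phenotypes are per cents of healthy-nucleus cells.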

[1] = 12 h, 1 µM, compound concentration 1 uM
[2] = 12 h, 10 µM, compound concentration 10 uM
[3] = 24 h, 1 µM, compound concentration 1 uM
[4] = 24 h, 10 µM, compound concentration 10 uM
[5] = 48 h, 1 µM, compound concentration 1 uM
[6] = 48 h, 10 µM, compound concentration 10 uM

N#Cc1c(Oc2cccc(OS(=O)(=O)CCCC(F)(F)F)c2)cccc1C(F)(F)F
Population Apoptotic (%) [1]: 77% and 81%
Population Fragmented Nuclei (%) [1]: 27% and 12%
Population Healthy Nuclei (%) [1]: 61% and 76%
Population Hoechst High Intensity Objects (%) [1]: 3% and 0%
Population Membrane Permeable-Phenotype (%) [1]: 4% and 7%
Population Mitochondria Different-Phenotype (%) [1]: 2% and 7%
Population Mitotic Cells (%) [1]: 22% and 18%
Population Normal (%) [1]: 96% and 99%
Population Pyknosed Nuclei (%) [1]: 10%
Population Tubulin-Different-Phenotype (%) [1]: 0% and 8%
Total Cell Count [1]: 220 and 109
Population Apoptotic (%) [2]: 78% and 90%
Population Fragmented Nuclei (%) [2]: 27% and 14%
Population Healthy Nuclei (%) [2]: 63% and 75%
Population Hoechst High Intensity Objects (%) [2]: 3% and 0%
Population Membrane Permeable-Phenotype (%) [2]: 11% and 21%
Population Mitochondria Different-Phenotype (%) [2]: 8% and 4%
Population Mitotic Cells (%) [2]: 21% and 9%
Population Normal (%) [2]: 96% and 99%
Population Pyknosed Nuclei (%) [2]: 8% and 9%
Population Tubulin-Different-Phenotype (%) [2]: 7%
Total Cell Count [2]: 222 and 112
Population Apoptotic (%) [3]: 75% and 90%
Population Fragmented Nuclei (%) [3]: 25% and 12%
Population Healthy Nuclei (%) [3]: 61% and 79%
Population Hoechst High Intensity Objects (%) [3]: 2% and 1%
Population Membrane Permeable-Phenotype (%) [3]: 4% and 11%
Population Mitochondria Different-Phenotype (%) [3]: 2% and 3%
Population Mitotic Cells (%) [3]: 24% and 10%
Population Normal (%) [3]: 97% and 98%
Population Pyknosed Nuclei (%) [3]: 12% and 7%
Population Tubulin-Different-Phenotype (%) [3]: 3% and 7%
Total Cell Count [3]: 263 and 130
Population Apoptotic (%) [4]: 66%
Population Fragmented Nuclei (%) [4]: 26% and 9%
Population Healthy Nuclei (%) [4]: 66% and 83%
Population Hoechst High Intensity Objects (%) [4]: 6% and 3%
Population Membrane Permeable-Phenotype (%) [4]: 10% and 11%
Population Mitochondria Different-Phenotype (%) [4]: 8% and 0%
Population Mitotic Cells (%) [4]: 33%
Population Normal (%) [4]: 93% and 96%
Population Pyknosed Nuclei (%) [4]: 7%
Population Tubulin-Different-Phenotype (%) [4]: 5% and 7%
Total Cell Count [4]: 252 and 130
Population Apoptotic (%) [5]: 87% and 100%
Population Fragmented Nuclei (%) [5]: 17% and 16%
Population Healthy Nuclei (%) [5]: 70% and 73%
Population Hoechst High Intensity Objects (%) [5]: 3% and 2%
Population Membrane Permeable-Phenotype (%) [5]: 4% and 9%
Population Mitochondria Different-Phenotype (%) [5]: 0% and 4%
Population Mitotic Cells (%) [5]: 12% and 0%
Population Normal (%) [5]: 96% and 97%
Population Pyknosed Nuclei (%) [5]: 11% and 9%
Population Tubulin-Different-Phenotype (%) [5]: 3% and 7%
Total Cell Count [5]: 361 and 195
Population Apoptotic (%) [6]: 91% and 100%
Population Fragmented Nuclei (%) [6]: 23% and 11%
Population Healthy Nuclei (%) [6]: 64% and 77%
Population Hoechst High Intensity Objects (%) [6]: 4% and 3%
Population Membrane Permeable-Phenotype (%) [6]: 10% and 13%
Population Mitochondria Different-Phenotype (%) [6]: 6% and 4%
Population Mitotic Cells (%) [6]: 8% and 0%
Population Normal (%) [6]: 95% and 96%
Population Pyknosed Nuclei (%) [6]: 11% and 10%
Population Tubulin-Different-Phenotype (%) [6]: 6% and 7%
Total Cell Count [6]: 328 and 184

O=C(Nc1c[nH]nc1-c1nc2cc(CN3CCOCC3)ccc2[nH]1)NC1CC1 [AT-9283]
Population Apoptotic (%) [1]: 27.91% and 52.63%
Population Fragmented Nuclei (%) [1]: 2.75% and 2.61%
Population Healthy Nuclei (%) [1]: 85.4% and 84.97%
Population Hoechst High Intensity Objects (%) [1]: 0%
Population Membrane Permeable-Phenotype (%) [1]: 0.65% and 3.85%
Population Mitochondria Different-Phenotype (%) [1]: 0.32% and 9.23%
Population Mitotic Cells (%) [1]: 72.09% and 47.37%
Population Normal (%) [1]: 100%
Population Pyknosed Nuclei (%) [1]: 11.85% and 12.42%
Population Tubulin-Different-Phenotype (%) [1]: 1.29% and 0%
Total Cell Count [1]: 363 and 153
Population Apoptotic (%) [2]: 43% and 36.73%
Population Fragmented Nuclei (%) [2]: 6.56% and 13.38%
Population Healthy Nuclei (%) [2]: 60.66% and 52.11%
Population Hoechst High Intensity Objects (%) [2]: 0% and 0.7%
Population Membrane Permeable-Phenotype (%) [2]: 1.62% and 5.41%
Population Mitochondria Different-Phenotype (%) [2]: 0% and 14.86%
Population Mitotic Cells (%) [2]: 57% and 63.27%
Population Normal (%) [2]: 100% and 99.3%
Population Pyknosed Nuclei (%) [2]: 32.79% and 34.51%
Population Tubulin-Different-Phenotype (%) [2]: 2.16% and 2.7%
Total Cell Count [2]: 305 and 143
Population Apoptotic (%) [3]: 38.27% and 55.56%
Population Fragmented Nuclei (%) [3]: 5.31% and 3.57%
Population Healthy Nuclei (%) [3]: 73.21% and 75%
Population Hoechst High Intensity Objects (%) [3]: 0%
Population Membrane Permeable-Phenotype (%) [3]: 0.72% and 3.17%
Population Mitochondria Different-Phenotype (%) [3]: 0% and 7.94%
Population Mitotic Cells (%) [3]: 61.73% and 44.44%
Population Normal (%) [3]: 100%
Population Pyknosed Nuclei (%) [3]: 21.49% and 21.43%
Population Tubulin-Different-Phenotype (%) [3]: 1.81% and 0%
Total Cell Count [3]: 377 and 168
Population Apoptotic (%) [4]: 50.29% and 58.51%
Population Fragmented Nuclei (%) [4]: 11.38% and 13.89%
Population Healthy Nuclei (%) [4]: 28.28% and 20.83%
Population Hoechst High Intensity Objects (%) [4]: 0.34% and 1.37%
Population Membrane Permeable-Phenotype (%) [4]: 4.88% and 10%
Population Mitochondria Different-Phenotype (%) [4]: 0% and 10%
Population Mitotic Cells (%) [4]: 49.71% and 41.49%
Population Normal (%) [4]: 99.66% and 98.63%
Population Pyknosed Nuclei (%) [4]: 60.34% and 65.28%
Population Tubulin-Different-Phenotype (%) [4]: 10.98% and 3.33%
Total Cell Count [4]: 291 and 146
Population Apoptotic (%) [5]: 55.84% and 65.43%
Population Fragmented Nuclei (%) [5]: 5.53% and 3.43%
Population Healthy Nuclei (%) [5]: 57.45% and 50.29%
Population Hoechst High Intensity Objects (%) [5]: 0.24% and 0.57%
Population Membrane Permeable-Phenotype (%) [5]: 4.6% and 11.36%
Population Mitotic Cells (%) [5]: 44.16% and 34.57%
Population Normal (%) [5]: 99.76% and 99.43%
Population Pyknosed Nuclei (%) [5]: 37.02% and 46.29%
Population Tubulin-Different-Phenotype (%) [5]: 11.3% and 13.64%
Total Cell Count [5]: 417 and 176
Population Apoptotic (%) [6]: 69.51% and 86%
Population Fragmented Nuclei (%) [6]: 9.83% and 10.61%
Population Healthy Nuclei (%) [6]: 14.58% and 13.64%
Population Hoechst High Intensity Objects (%) [6]: 0.34% and 0%
Population Membrane Permeable-Phenotype (%) [6]: 27.91% and 11.11%
Population Mitochondria Different-Phenotype (%) [6]: 0% and 5.56%
Population Mitotic Cells (%) [6]: 30.49% and 14%
Population Normal (%) [6]: 99.66% and 100%
Population Pyknosed Nuclei (%) [6]: 75.59% and 75.76%
Population Tubulin-Different-Phenotype (%) [6]: 58.14% and 50%
Total Cell Count [6]: 296 and 132

C=CC(=O)N1CCC[C@@H](n2nc(C(=O)Nc3ccc(CC(=O)N(C)C)c(C)c3C)c3c(N)ncnc32)C1
Population Apoptotic (%) [1]: 31.58% and 48.15%
Population Fragmented Nuclei (%) [1]: 2.15% and 3.28%
Population Healthy Nuclei (%) [1]: 88.76% and 81.97%
Population Hoechst High Intensity Objects (%) [1]: 0%
Population Membrane Permeable-Phenotype (%) [1]: 1.08% and 0.67%
Population Mitochondria Different-Phenotype (%) [1]: 0.54% and 8.67%
Population Mitotic Cells (%) [1]: 68.42% and 51.85%
Population Normal (%) [1]: 100%
Population Pyknosed Nuclei (%) [1]: 9.09% and 14.75%
Population Tubulin-Different-Phenotype (%) [1]: 1.08% and 0%
Total Cell Count [1]: 418 and 183
Population Apoptotic (%) [2]: 42.86% and 45.45%
Population Fragmented Nuclei (%) [2]: 1.65% and 3.24%
Population Healthy Nuclei (%) [2]: 88.47% and 84.86%
Population Hoechst High Intensity Objects (%) [2]: 0.23% and 0%
Population Mitotic Cells (%) [2]: 57.14% and 54.55%
Population Normal (%) [2]: 99.77% and 100%
Population Pyknosed Nuclei (%) [2]: 9.88% and 11.89%
Population Tubulin-Different-Phenotype (%) [2]: 0.27% and 3.82%
Total Cell Count [2]: 426 and 185
Population Apoptotic (%) [3]: 37.21% and 57.14%
Population Fragmented Nuclei (%) [3]: 1.84% and 1.69%
Population Healthy Nuclei (%) [3]: 90.24% and 83.47%
Population Hoechst High Intensity Objects (%) [3]: 0.18% and 0%
Population Membrane Permeable-Phenotype (%) [3]: 0.41% and 2.54%
Population Mitochondria Different-Phenotype (%) [3]: 0.41% and 6.6%
Population Mitotic Cells (%) [3]: 62.79% and 42.86%
Population Normal (%) [3]: 99.82% and 100%
Population Pyknosed Nuclei (%) [3]: 7.92% and 14.83%
Population Tubulin-Different-Phenotype (%) [3]: 1.02% and 0%
Total Cell Count [3]: 544 and 236
Population Apoptotic (%) [4]: 57.14% and 50%
Population Fragmented Nuclei (%) [4]: 2.56% and 2.27%
Population Healthy Nuclei (%) [4]: 87.18% and 86.82%
Population Hoechst High Intensity Objects (%) [4]: 0%
Population Membrane Permeable-Phenotype (%) [4]: 1.47% and 8.38%
Population Mitotic Cells (%) [4]: 42.86% and 50%
Population Normal (%) [4]: 100%
Population Pyknosed Nuclei (%) [4]: 10.26% and 10.91%
Population Tubulin-Different-Phenotype (%) [4]: 0.84% and 2.62%
Total Cell Count [4]: 546 and 220
Population Apoptotic (%) [5]: 38.38% and 67.35%
Population Fragmented Nuclei (%) [5]: 2.8% and 4.6%
Population Healthy Nuclei (%) [5]: 87.64% and 82.86%
Population Hoechst High Intensity Objects (%) [5]: 0%
Population Membrane Permeable-Phenotype (%) [5]: 0.66% and 2.16%
Population Mitochondria Different-Phenotype (%) [5]: 0.11% and 7.41%
Population Mitotic Cells (%) [5]: 61.62% and 32.65%
Population Normal (%) [5]: 100%
Population Pyknosed Nuclei (%) [5]: 9.56% and 12.53%
Population Tubulin-Different-Phenotype (%) [5]: 0.66% and 0.31%
Total Cell Count [5]: 1036 and 391
Population Apoptotic (%) [6]: 50.48% and 54.35%
Population Fragmented Nuclei (%) [6]: 1.98% and 2.5%
Population Healthy Nuclei (%) [6]: 87.11% and 83.12%
Population Hoechst High Intensity Objects (%) [6]: 0.1% and 0.31%
Population Membrane Permeable-Phenotype (%) [6]: 1.07% and 3.01%
Population Mitochondria Different-Phenotype (%) [6]: 0.12% and 6.02%
Population Mitotic Cells (%) [6]: 49.52% and 45.65%
Population Normal (%) [6]: 99.9% and 99.69%
Population Pyknosed Nuclei (%) [6]: 10.91% and 14.37%
Population Tubulin-Different-Phenotype (%) [6]: 0.95% and 1.5%
Total Cell Count [6]: 963 and 321
